Results taken from paper PMC5956897 (Journal of inorganic biochemistry, 2018).

Legend:
[1] = test system: MDA-MB-231 cells; assay: Intracellular ROS detection with DCFH2-DA by flow cytometry; format: cell-based
Outline: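 Cells were seeded at 2.0 × 10⁵ per well and incubated overnight. They were treated for 2 h with test compound (50 μM) in phenol-red-free EMEM with 0.1% DMSO; the H₂O₂ control in PBS ran for 10 min. After PBS washes, cells took up DCFH₂-DA (30 μM) in warm PBS. They were detached with trypsin/EDTA, held on ice, and read by flow cytometry (488 nm excitation, 530/30 nm) within 1 h. n=3, mean ± SDM.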

[2] = test system: MDA-MB-231 cells; assay: Cell cycle analysis; format: cell-based; conditions: MDA-MB-231, 10 μM, 12 h
[3] = test system: MEL cells; assay: Spectrophotometric hemoglobin quantitation in induced MEL cells; format: cell-based, murine

SMILES	DCF response compared to untreated control ([1]; MDA-MB-231, positive control in PBS, 10 min)	ROS/RNS levels (DCF fluorescence) compared to untreated control ([1]; MDA-MB-231, 50 μM, 2 h)	G0/1 accumulation (cell cycle arrest) [2]	effect on hemoglobin production ([3]; 0.5 μM or 5 μM, 72 h, without SA)	decrease in intracellular hemoglobin concentrations ([3]; 72 h, without SA, statistically significant)	change in intracellular Hb concentrations ([3]; with succinylacetone (SA, 1 mM), normalized data)
OO [H2O2, Hydrogen peroxide]	an order of magnitude higher than that of the untreated control	–	–	–	–	–
O=C(N/N=C/c1ccccc1O)c1ccncc1 [SIH, salicyl isonicotinoyl hydrazone]	–	significant decrease of DCF fluorescence	arrest at the G1/S interface	did not have major effects on hemoglobin production	less than 20%	did not result in statistically significant changes
